Source: ChEMBL document CHEMBL3045704, “Biflavonoids isolated from Selaginella lepidophylla inhibit photosynthesis in spinach chloroplasts” (J Agric Food Chem, 2008)
Activity calls are given as the source filed them. No cut-off for these calls is given here.

How the values were obtained:
[1] = molecular target: Photosystem II protein D1 (Spinacia oleracea) (UniProt P69560); experiment: Inhibition of photosystem II in freshly lysed Spinacia oleracea (spinach) leaves chloroplasts assessed as induction of loss of reactions centers capacity to capture excitons at 300 to 900 uM
Summary of the method: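 JIP-test on Chl a fluorescence transients of freshly lysed spinach chloroplasts, dark-adapted 5 min at 20 µg/mL Chl. Measured at room temperature with a Handy PEA at 300, 600 and 900 µM. Parameters such as […] VJ were derived from the curves and expressed relative to control (%). Results are the average of three replicates.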

[2] = system: Spinacia oleracea; experiment: Inhibition of thylakoid membrane bound Magnesium-transporting Mg2+ ATPase in Spinacia oleracea (spinach) leaves chloroplasts assessed as enzyme activity at 300 uM; parameters: scale not given: the % may be the effect or the level left
Summary of the method: (§1)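 Chloroplasts were ground in 350 mM sorbitol, 5 mM ascorbate and 20 mM MES pH 6.5, centrifuged 3000g for 60 s, washed, and resuspended in 35 mM HEPES pH 7.6. Light-triggered thylakoid-bound Mg2+-ATPase was assayed via released Pi (Sumner method), expressed as µM P/mg Chl/h and as % of control. Tested at 100–300 µM, or NH4Cl at 1–6 mM.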

[3] = system: Spinacia oleracea; experiment: Inhibition of thylakoid membrane bound Magnesium-transporting Mg2+ ATPase in Spinacia oleracea (spinach) leaves chloroplasts assessed as enzyme activity at 200 uM; parameters: scale not given: the % may be the effect or the level left; summary of the method: as §1
[4] = system: Spinacia oleracea; experiment: Inhibition of thylakoid membrane bound Magnesium-transporting Mg2+ ATPase in Spinacia oleracea (spinach) leaves chloroplasts assessed as enzyme activity at 100 uM; parameters: scale not given: the % may be the effect or the level left; summary of the method: as §1
[5] = molecular target: T1, Photosystem I iron-sulfur center (Spinacia oleracea) (UniProt P10098); experiment: Inhibition of photosystem I in Spinacia oleracea (spinach) leaves intact chloroplasts assessed as electron transport flow from TMQH2 to MV at 300 uM; parameters: scale not given: the % may be the effect or the level left
T1 sequence (whole entry): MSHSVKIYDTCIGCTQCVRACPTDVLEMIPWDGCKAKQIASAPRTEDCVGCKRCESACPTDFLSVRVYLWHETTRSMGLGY
Summary of the method: (§2)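 Electron flow from TMQH2 to MV was determined polarographically with a Clark electrode in basal electron transport medium.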

[6] = molecular target: T1, Photosystem I iron-sulfur center (Spinacia oleracea); experiment: Inhibition of photosystem I in Spinacia oleracea (spinach) leaves intact chloroplasts assessed as electron transport flow from TMQH2 to MV at 200 uM; parameters: scale not given: the % may be the effect or the level left; summary of the method: as §2
[7] = molecular target: T1, Photosystem I iron-sulfur center (Spinacia oleracea); experiment: Inhibition of photosystem I in Spinacia oleracea (spinach) leaves intact chloroplasts assessed as electron transport flow from TMQH2 to MV at 100 uM; parameters: scale not given: the % may be the effect or the level left; summary of the method: as §2
[8] = molecular target: T1, Photosystem I iron-sulfur center (Spinacia oleracea); experiment: Inhibition of photosystem I in Spinacia oleracea (spinach) leaves intact chloroplasts assessed as electron transport flow from DCPIP to MV at 300 uM; parameters: scale not given: the % may be the effect or the level left
Summary of the method: (§3)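 Uncoupled PSI flow, reduced DCPIP to MV, in basal electron transport medium (3 mL). Additions: 10 µM DCMU, 100 µM DCPIP, 300 µM ascorbate and 6 mM NH4Cl. O2 uptake was monitored with a Clark electrode.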

[9] = molecular target: T1, Photosystem I iron-sulfur center (Spinacia oleracea); experiment: Inhibition of photosystem I in Spinacia oleracea (spinach) leaves intact chloroplasts assessed as electron transport flow from DCPIP to MV at 200 uM; parameters: scale not given: the % may be the effect or the level left; summary of the method: as §3
[10] = molecular target: T1, Photosystem I iron-sulfur center (Spinacia oleracea); experiment: Inhibition of photosystem I in Spinacia oleracea (spinach) leaves intact chloroplasts assessed as electron transport flow from DCPIP to MV at 100 uM; parameters: scale not given: the % may be the effect or the level left; summary of the method: as §3
[11] = molecular target: Photosystem II protein D1 (Spinacia oleracea) (UniProt P69560); experiment: Inhibition of photosystem II in Spinacia oleracea (spinach) leaves intact chloroplasts assessed as electron transport flow from DPC to DCPIP at 300 uM; parameters: scale not given: the % may be the effect or the level left
Summary of the method: (§4)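 Thylakoids (45 µg Chl) were pretreated with 0.8 M Tris pH 8.0 for 30 min at 4 °C, centrifuged 5000g for 2 min and resuspended in reaction medium. Electron flow from DPC to DCPIP was read spectrophotometrically at 600 nm, with DCPIP reduction quantified by its molar extinction coefficient. I50 values were calculated.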

[12] = molecular target: Photosystem II protein D1 (Spinacia oleracea) (UniProt P69560); experiment: Inhibition of photosystem II in Spinacia oleracea (spinach) leaves intact chloroplasts assessed as electron transport flow from DPC to DCPIP at 100 uM; parameters: scale not given: the % may be the effect or the level left; summary of the method: as §4
[13] = molecular target: Photosystem II protein D1 (Spinacia oleracea) (UniProt P69560); experiment: Inhibition of photosystem II in Spinacia oleracea (spinach) leaves intact chloroplasts assessed as electron transport flow from H2O to SiMo at 300 uM; parameters: scale not given: the % may be the effect or the level left
Summary of the method: (§5)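 Uncoupled partial PSII reaction, water to silicomolybdate, measured by Clark electrode O2 evolution. Basal medium (sorbitol/KCl/MgCl2/KCN/30 mM tricine pH 8) was supplemented with 200 µM SiMo, 10 µM DCMU and 6 mM NH4Cl, without MV. I50 values were calculated.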

[14] = molecular target: Photosystem II protein D1 (Spinacia oleracea) (UniProt P69560); experiment: Inhibition of photosystem II in Spinacia oleracea (spinach) leaves intact chloroplasts assessed as electron transport flow from H2O to SiMo at 200 uM; parameters: scale not given: the % may be the effect or the level left; summary of the method: as §5
[15] = system: Spinacia oleracea; experiment: Inhibition of basal electron transport flow in Spinacia oleracea (spinach) leaves intact chloroplasts at 88 uM; assay type: functional
[16] = system: Spinacia oleracea; experiment: Inhibition of uncoupled electron transport flow in Spinacia oleracea (spinach) leaves intact chloroplasts; assay type: functional; conditions: read-out: I50
[17] = molecular target: Photosystem II protein D1 (Spinacia oleracea) (UniProt P69560); experiment: Inhibition of photosystem II in Spinacia oleracea (spinach) leaves intact chloroplasts assessed as electron transport flow from H2O to DCPIP at 200 uM; parameters: scale not given: the % may be the effect or the level left
Summary of the method: (§6)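 Uncoupled PSII, water to DCPIP, was followed as DCPIP-supported O2 evolution on a Clark electrode. Medium: basal electron transport medium with 1 µM DBMIB, 100 µM DCPIP, 300 µM K3[Fe(CN)6] and 6 mM NH4Cl, without MV. I50 values were calculated.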

[18] = molecular target: Photosystem II protein D1 (Spinacia oleracea) (UniProt P69560); experiment: Inhibition of photosystem II in Spinacia oleracea (spinach) leaves intact chloroplasts assessed as electron transport flow from H2O to DCPIP at 300 uM; parameters: scale not given: the % may be the effect or the level left; summary of the method: as §6
[19] = molecular target: Photosystem II protein D1 (Spinacia oleracea) (UniProt P69560); experiment: Inhibition of photosystem II in Spinacia oleracea (spinach) leaves intact chloroplasts assessed as electron transport flow from DPC to DCPIP at 200 uM; parameters: scale not given: the % may be the effect or the level left; summary of the method: as §4
[20] = molecular target: Photosystem II protein D1 (Spinacia oleracea) (UniProt P69560); experiment: Inhibition of photosystem II in Spinacia oleracea (spinach) leaves intact chloroplasts assessed as electron transport flow from H2O to DCPIP at 100 uM; parameters: scale not given: the % may be the effect or the level left; summary of the method: as §6
[21] = system: Spinacia oleracea; experiment: Inhibition of ATP synthesis in Spinacia oleracea (spinach) leaves intact chloroplasts; assay type: functional; conditions: read-out: I50
[22] = molecular target: Photosystem II protein D1 (Spinacia oleracea) (UniProt P69560); experiment: Inhibition of photosystem II in Spinacia oleracea (spinach) leaves intact chloroplasts assessed as electron transport flow from H2O to SiMo at 100 uM; parameters: scale not given: the % may be the effect or the level left; summary of the method: as §5
[23] = system: Spinacia oleracea; experiment: Inhibition of uncoupled electron transport flow in Spinacia oleracea (spinach) leaves intact chloroplasts at 300 uM; assay type: functional
[24] = system: Spinacia oleracea; experiment: Inhibition of thylakoid membrane bound Magnesium-transporting Mg2+ ATPase in Spinacia oleracea (spinach) leaves chloroplasts assessed as enzyme activity at 6 mM; parameters: scale not given: the % may be the effect or the level left; summary of the method: as §1
[25] = system: Spinacia oleracea; experiment: Inhibition of thylakoid membrane bound Magnesium-transporting Mg2+ ATPase in Spinacia oleracea (spinach) leaves chloroplasts assessed as enzyme activity at 3 mM; parameters: scale not given: the % may be the effect or the level left; summary of the method: as §1
[26] = system: Spinacia oleracea; experiment: Inhibition of thylakoid membrane bound Magnesium-transporting Mg2+ ATPase in Spinacia oleracea (spinach) leaves chloroplasts assessed as enzyme activity at 1 mM; parameters: scale not given: the % may be the effect or the level left; summary of the method: as §1
[27] = system: Spinacia oleracea; experiment: Increase in chlorophyll a fluorescence in freshly lysed Spinacia oleracea (spinach) leaves chloroplasts at 10 uM
[28] = molecular target: T1, Photosystem I iron-sulfur center (Spinacia oleracea); experiment: Inhibition of photosystem I in Spinacia oleracea (spinach) leaves chloroplasts assessed as effect on partial reaction from PMS reduced with ascorbate to MV using KCN treated thylakoids
Summary of the method: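 Chloroplasts were held in basal medium with 30 mM KCN for 60 min at 4 °C in the dark to release plastocyanin. They were then diluted in sucrose/30 mM HEPES-NaOH pH 7.2/2 mM MgCl2, centrifuged 5000g for 2 min and resuspended. Flow from 100 µM PMS/300 µM ascorbate to MV was assayed in basal medium plus 1 µM DBMIB.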

[29] = molecular target: T1, Photosystem I iron-sulfur center (Spinacia oleracea); experiment: Inhibition of photosystem I in Spinacia oleracea (spinach) leaves intact chloroplasts assessed as electron transport flow from TMQH2 to MV at 50 uM; parameters: scale not given: the % may be the effect or the level left; summary of the method: as §2
[30] = molecular target: T1, Photosystem I iron-sulfur center (Spinacia oleracea); experiment: Inhibition of photosystem I in Spinacia oleracea (spinach) leaves intact chloroplasts assessed as electron transport flow from DCPIP to MV at 50 uM; parameters: scale not given: the % may be the effect or the level left; summary of the method: as §3
[31] = molecular target: Photosystem II protein D1 (Spinacia oleracea) (UniProt P69560); experiment: Inhibition of photosystem II in Spinacia oleracea (spinach) leaves intact chloroplasts assessed as electron transport flow from H2O to DCPIP at 50 uM; parameters: scale not given: the % may be the effect or the level left; summary of the method: as §6

SMILES	Activity [2] [%]	Activity [3] [%]	Activity [4] [%]	Activity [5] [%]	Activity [6] [%]	Activity [7] [%]	Activity [8] [%]	Activity [9] [%]	Activity [10] [%]	Activity [17] [%]	Activity [18] [%]	Activity [20] [%]	IC50 [21] [µM]	Inhibition % [23] [%]	other results
O=c1cc(-c2ccc(O)c(-c3c(O)cc4oc(-c5ccc(O)cc5)cc(=O)c4c3O)c2)oc2cc(O)cc(O)c12 [ROBUSTAFLAVONE]	76	76	76	100	100	100	100	100	100	43	29	57	44		inhibition [1]: Active; Activity [11]: 9%; Activity [12]: 89%; Activity [13]: 50%; Activity [14]: 50%; inhibition [15]: 22%; IC50 [16]: 88 µM; Activity [19]: 35%; Activity [22]: 100%
COc1cc(O)cc2c1C(=O)CC(c1ccc(O)c(-c3c(O)cc4oc(-c5ccc(O)cc5)cc(=O)c4c3O)c1)O2 (stereo not drawn)	20	44	63	100	100	100	100	100	100	100	100	100	79	25	
Cl.N															Activity [24]: 124%; Activity [25]: 240%; Activity [26]: 206%
CN(C)C(=O)Nc1ccc(Cl)c(Cl)c1															Activity [27]: Active
O=C1CC(c2ccc(O)c(-c3c(O)cc4oc(-c5ccc(O)cc5)cc(=O)c4c3O)c2)Oc2cc(O)cc(O)c21 (stereo not drawn) [2,3-DIHYDROROBUSTAFLAVONE]	34	47	53	72	74	98	71	71	74	100	100	100	39	32	inhibition [28]: inactive; Activity [29]: 100%; Activity [30]: 96%; Activity [31]: 100%
